Experimental data published in ChEMBL document CHEMBL3576764, “α-Ketoamino acid ester derivatives as promising MAO inhibitors” (Bioorg Med Chem Lett, 2014).

What was measured:
[1] = molecular target: T1, Amine oxidase [flavin-containing] B (Bos taurus, UniProt P56560); assay: Inhibition of MAO-B in bovine brain mitochondria using benzylamine as substrate
T1 sequence (P56560 whole entry): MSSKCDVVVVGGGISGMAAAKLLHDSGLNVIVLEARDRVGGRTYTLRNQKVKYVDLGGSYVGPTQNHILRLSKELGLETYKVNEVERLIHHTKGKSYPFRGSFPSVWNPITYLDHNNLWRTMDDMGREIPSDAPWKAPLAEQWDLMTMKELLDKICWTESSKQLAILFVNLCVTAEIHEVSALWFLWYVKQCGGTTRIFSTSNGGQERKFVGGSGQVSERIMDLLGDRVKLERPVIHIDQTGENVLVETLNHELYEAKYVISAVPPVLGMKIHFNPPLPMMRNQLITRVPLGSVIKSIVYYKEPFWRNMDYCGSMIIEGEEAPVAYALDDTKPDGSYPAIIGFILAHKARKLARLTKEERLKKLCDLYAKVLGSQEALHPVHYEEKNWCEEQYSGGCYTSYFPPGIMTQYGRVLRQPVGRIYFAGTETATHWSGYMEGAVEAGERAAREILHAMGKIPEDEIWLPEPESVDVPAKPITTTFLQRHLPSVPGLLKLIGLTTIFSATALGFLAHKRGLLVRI

[2] = molecular target: T2, Amine oxidase [flavin-containing] A (Rattus norvegicus, UniProt P21396); assay: Inhibition of MAO-A in rat liver mitochondria using serotonin as substrate preincubated with enzyme for 60 mins prior to substrate addition
T2 sequence (P21396 whole entry): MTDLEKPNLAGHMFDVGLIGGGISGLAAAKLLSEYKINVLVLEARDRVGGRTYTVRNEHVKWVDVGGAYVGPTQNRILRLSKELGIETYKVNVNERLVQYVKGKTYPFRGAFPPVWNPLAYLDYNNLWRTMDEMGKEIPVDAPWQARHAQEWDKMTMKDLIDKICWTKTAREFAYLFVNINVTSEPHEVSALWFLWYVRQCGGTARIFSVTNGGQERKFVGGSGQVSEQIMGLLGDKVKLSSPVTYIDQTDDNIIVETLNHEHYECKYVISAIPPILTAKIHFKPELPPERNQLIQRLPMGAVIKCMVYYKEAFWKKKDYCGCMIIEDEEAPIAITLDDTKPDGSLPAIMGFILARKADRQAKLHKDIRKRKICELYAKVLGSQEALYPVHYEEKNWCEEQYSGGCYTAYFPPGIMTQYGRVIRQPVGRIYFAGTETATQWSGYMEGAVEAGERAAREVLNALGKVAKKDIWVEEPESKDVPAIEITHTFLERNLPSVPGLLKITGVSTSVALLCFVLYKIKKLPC

[3] = Selectivity index, ratio of IC50 for MAO-B in bovine brain mitochondria to IC50 for MAO-A in rat liver mitochondria
How it was run: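 Enzyme source was mitochondria: rat liver for MAO-A, and bovine brain for MAO-B. Compounds were preincubated 60 min with enzyme before substrate was added: serotonin for MAO-A, benzylamine for MAO-B. Clorgyline served as the irreversible, time-dependent reference. Values are reported as IC50, and the selectivity index was derived from the MAO-A and MAO-B IC50s.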

Mus musculus [4] = assay: Toxicity in mouse assessed as mortality up to 250 mg/kg, po; assay type: organism-based; conditions: in vivo
How it was run: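 Acute oral toxicity study in male mice, with oral dosing up to 250 mg/kg and mortality recorded.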

Mus musculus [5] = assay: Toxicity in mouse up to dosed through parenteral route; conditions: in vivo

Compound | IC50 [1] | IC50 [2] | Selectivity Index [3] | Activity (Mus musculus [4]) | Activity (Mus musculus [5])
CC(=O)N1C(=O)C(=O)c2ccccc21 | 380 µM | 0.056 µM | 6780 | – | –
COC(=O)[C@H](C)NC(=O)c1ccc(NC(=O)C(=O)c2ccccc2NC(C)=O)cc1 | 730 µM | 0.036 µM | 20300 | Non-toxic | Non-toxic
COC(=O)CCNC(=O)c1ccc(NC(=O)C(=O)c2ccccc2NC(C)=O)cc1 | 530 µM | 0.018 µM | 29400 | Non-toxic | Non-toxic
COC(=O)CCCNC(=O)c1ccc(NC(=O)C(=O)c2ccccc2NC(C)=O)cc1 | 590 µM | 0.049 µM | 12000 | – | –
COC(=O)C[C@H](NC(=O)C(=O)c1ccccc1NC(C)=O)C(=O)OC | 460 µM | 0.058 µM | 7930 | – | –
COC(=O)[C@H](CC(C)C)NC(=O)C(=O)c1ccccc1NC(C)=O | 480 µM | 0.072 µM | 6660 | – | –
CCOC(=O)c1ccc(NC(=O)C(=O)c2ccccc2NC(C)=O)cc1 | 990 µM | 0.083 µM | 11900 | – | –
COC(=O)[C@@H](NC(=O)c1ccc(NC(=O)C(=O)c2ccccc2NC(C)=O)cc1)C(C)C | 430 µM | 0.0028 µM | 154000 | Non-toxic | Non-toxic
COC(=O)CCCCCNC(=O)C(=O)c1ccccc1NC(C)=O | 590 µM | 0.068 µM | 8670 | – | –
COC(=O)C(C)(C)NC(=O)c1ccc(NC(=O)C(=O)c2ccccc2NC(C)=O)cc1 | 360 µM | 0.043 µM | 8370 | – | –
COC(=O)CCCCCNC(=O)c1ccc(NC(=O)C(=O)c2ccccc2NC(C)=O)cc1 | 780 µM | 0.093 µM | 8380 | – | –
COC(=O)C[C@H](NC(=O)c1ccc(NC(=O)C(=O)c2ccccc2NC(C)=O)cc1)C(=O)OC | 790 µM | 0.06 µM | 13200 | – | –
COC(=O)CCCNC(=O)C(=O)c1ccccc1NC(C)=O | 950 µM | 0.062 µM | 15300 | – | –
COC(=O)C1(NC(=O)c2ccc(NC(=O)C(=O)c3ccccc3NC(C)=O)cc2)CCCC1 | 380 µM | 0.048 µM | 7910 | – | –
COC(=O)CCNC(=O)C(=O)c1ccccc1NC(C)=O | 990 µM | 0.033 µM | 30000 | Non-toxic | Non-toxic
COC(=O)[C@H](Cc1ccccc1)NC(=O)c1ccc(NC(=O)C(=O)c2ccccc2NC(C)=O)cc1 | 280 µM | 0.036 µM | 7770 | – | –
